# Results taken from the RNAGym collection of RNA variant scans (doi:10.1002/anie.201605470).
# B1: Osa-1-4 twister ribozyme (parent)
# chain: CCGCCUAACACUGCCAAUGCCGGUCCCAAGCCCGGAUAAAAGUGGAGGGGGCGG
# Variants of: B1
# Assay: self-cleavage, relative activity (ratio to wild type); higher = more cleavage; co-transcriptional
# Method in brief: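 The 48 positions downstream of the cleavage site in a 54-nucleotide Oryza sativa twister ribozyme template were synthesised at 97 % wild-type base and 1 % of each other base. The template was transcribed in vitro at 37 °C for 2 h, with self-cleavage allowed during transcription. Reads with or without upstream sequence after deep sequencing marked cleavage status, and relative activity is fraction cleaved normalised to wild type.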
row,Variant,self-cleavage
1,CCGCCUAACACUUCCAAUGCCGGUCCCAAGCCCGGAUAAAAAUGGAGGGGGCGG [G13U G42A],0.02
2,CCGCCUAACACUUCCAAUGCCGGUCCCAAGCCCGGAUAAAACUGGAGGGGGCGG [G13U G42C],0.01
3,CCGCCUAACACUUCCAAUGCCGGUCCCAAGCCCGGAUAAAAUUGGAGGGGGCGG [G13U G42U],0.01
4,CCGCCUAACACUUCCAAUGCCGGUCCCAAGCCCGGAUAAAAGUAGAGGGGGCGG [G13U G44A],0.03
5,CCGCCUAACACUUCCAAUGCCGGUCCCAAGCCCGGAUAAAAGUCGAGGGGGCGG [G13U G44C],0.03
6,CCGCCUAACACUUCCAAUGCCGGUCCCAAGCCCGGAUAAAAGUUGAGGGGGCGG [G13U G44U],0.04
7,CCGCCUAACACUUCCAAUGCCGGUCCCAAGCCCGGAUAAAAGUGAAGGGGGCGG [G13U G45A],0.02
8,CCGCCUAACACUUCCAAUGCCGGUCCCAAGCCCGGAUAAAAGUGCAGGGGGCGG [G13U G45C],0.01
9,CCGCCUAACACUUCCAAUGCCGGUCCCAAGCCCGGAUAAAAGUGUAGGGGGCGG [G13U G45U],0.02
10,CCGCCUAACACUUCCAAUGCCGGUCCCAAGCCCGGAUAAAAGUGGAAGGGGCGG [G13U G47A],0.02
11,CCGCCUAACACUUCCAAUGCCGGUCCCAAGCCCGGAUAAAAGUGGACGGGGCGG [G13U G47C],0.01
12,CCGCCUAACACUUCCAAUGCCGGUCCCAAGCCCGGAUAAAAGUGGAUGGGGCGG [G13U G47U],0.02
13,CCGCCUAACACUUCCAAUGCCGGUCCCAAGCCCGGAUAAAAGUGGAGAGGGCGG [G13U G48A],0.01
14,CCGCCUAACACUUCCAAUGCCGGUCCCAAGCCCGGAUAAAAGUGGAGCGGGCGG [G13U G48C],0.01
15,CCGCCUAACACUUCCAAUGCCGGUCCCAAGCCCGGAUAAAAGUGGAGUGGGCGG [G13U G48U],0.01
16,CCGCCUAACACUUCCAAUGCCGGUCCCAAGCCCGGAUAAAAGUGGAGGAGGCGG [G13U G49A],0.01
17,CCGCCUAACACUUCCAAUGCCGGUCCCAAGCCCGGAUAAAAGUGGAGGCGGCGG [G13U G49C],0.01
18,CCGCCUAACACUUCCAAUGCCGGUCCCAAGCCCGGAUAAAAGUGGAGGUGGCGG [G13U G49U],0.01
19,CCGCCUAACACUUCCAAUGCCGGUCCCAAGCCCGGAUAAAAGUGGAGGGAGCGG [G13U G50A],0.03
20,CCGCCUAACACUUCCAAUGCCGGUCCCAAGCCCGGAUAAAAGUGGAGGGCGCGG [G13U G50C],0.02
21,CCGCCUAACACUUCCAAUGCCGGUCCCAAGCCCGGAUAAAAGUGGAGGGUGCGG [G13U G50U],0.03
22,CCGCCUAACACUUCCAAUGCCGGUCCCAAGCCCGGAUAAAAGUGGAGGGGACGG [G13U G51A],0.02
23,CCGCCUAACACUUCCAAUGCCGGUCCCAAGCCCGGAUAAAAGUGGAGGGGCCGG [G13U G51C],0.01
24,CCGCCUAACACUUCCAAUGCCGGUCCCAAGCCCGGAUAAAAGUGGAGGGGUCGG [G13U G51U],0.02

row,Variant,self-cleavage
1,CCGCCUAACACUUCCAAUGCCGGUCCCAAGCCCGGAUAAAAGUGGAGGGGGCAG [G13U G53A],0.03
2,CCGCCUAACACUUCCAAUGCCGGUCCCAAGCCCGGAUAAAAGUGGAGGGGGCCG [G13U G53C],0.01
3,CCGCCUAACACUUCCAAUGCCGGUCCCAAGCCCGGAUAAAAGUGGAGGGGGCUG [G13U G53U],0.02
4,CCGCCUAACACUUCCAAUGCCGGUCCCAAGCCCGGAUAAAAGUGGAGGGGGCGA [G13U G54A],0.03
5,CCGCCUAACACUUCCAAUGCCGGUCCCAAGCCCGGAUAAAAGUGGAGGGGGCGC [G13U G54C],0.02
6,CCGCCUAACACUUCCAAUGCCGGUCCCAAGCCCGGAUAAAAGUGGAGGGGGCGU [G13U G54U],0.04
7,CCGCCUAACACAUCCAAUGCCGGUCCCAAGCCCGGAUAAAAGUGGAGGGGGCGG [G13U U12A],0.02
8,CCGCCUAACACCUCCAAUGCCGGUCCCAAGCCCGGAUAAAAGUGGAGGGGGCGG [G13U U12C],0.05
9,CCGCCUAACACGUCCAAUGCCGGUCCCAAGCCCGGAUAAAAGUGGAGGGGGCGG [G13U U12G],0.14
10,CCGCCUAACACUUCCAAAGCCGGUCCCAAGCCCGGAUAAAAGUGGAGGGGGCGG [G13U U18A],0.03
11,CCGCCUAACACUUCCAACGCCGGUCCCAAGCCCGGAUAAAAGUGGAGGGGGCGG [G13U U18C],0.03
12,CCGCCUAACACUUCCAAGGCCGGUCCCAAGCCCGGAUAAAAGUGGAGGGGGCGG [G13U U18G],0.05
13,CCGCCUAACACUUCCAAUGCCGGACCCAAGCCCGGAUAAAAGUGGAGGGGGCGG [G13U U24A],0.01
14,CCGCCUAACACUUCCAAUGCCGGCCCCAAGCCCGGAUAAAAGUGGAGGGGGCGG [G13U U24C],0.03
15,CCGCCUAACACUUCCAAUGCCGGGCCCAAGCCCGGAUAAAAGUGGAGGGGGCGG [G13U U24G],0.02
16,CCGCCUAACACUUCCAAUGCCGGUCCCAAGCCCGGAAAAAAGUGGAGGGGGCGG [G13U U37A],0.02
17,CCGCCUAACACUUCCAAUGCCGGUCCCAAGCCCGGACAAAAGUGGAGGGGGCGG [G13U U37C],0.03
18,CCGCCUAACACUUCCAAUGCCGGUCCCAAGCCCGGAGAAAAGUGGAGGGGGCGG [G13U U37G],0.04
19,CCGCCUAACACUUCCAAUGCCGGUCCCAAGCCCGGAUAAAAGAGGAGGGGGCGG [G13U U43A],0.02
20,CCGCCUAACACUUCCAAUGCCGGUCCCAAGCCCGGAUAAAAGCGGAGGGGGCGG [G13U U43C],0.03
21,CCGCCUAACACUUCCAAUGCCGGUCCCAAGCCCGGAUAAAAGGGGAGGGGGCGG [G13U U43G],0.04
22,CCGCCUAACACUGACAAUGCCGGUCCCAAGCCCGGAUAAAAGUGGAGGGGGCGG [C14A],0.13
23,CCGCCUAAAACUGACAAUGCCGGUCCCAAGCCCGGAUAAAAGUGGAGGGGGCGG [C14A C9A],0.03
24,CCGCCUAAGACUGACAAUGCCGGUCCCAAGCCCGGAUAAAAGUGGAGGGGGCGG [C14A C9G],0.06
